Results: ChEMBL document CHEMBL4330106, “A new class of pentapeptide KISS1 receptor agonists with hypothalamic-pituitary-gonadal axis activation” (Bioorg Med Chem Lett, 2019)
Square brackets hold non-standard residues; d marks the D form. Peptide text beside a SMILES is read from it. * marks the point of attachment. Propanoyl(3-indol-3-yl) = O=C(CCc1c[nH]c2ccccc12)*; Propanoyl(3-(4-pyridyl)) = O=C(CCc1ccncc1)*; Arg(Me) = CNC(=N)NCCC[C@H](N)C(=O)O; Hydrocinnamoyl = O=C(CCc1ccccc1)*; d4Pal = N[C@H](Cc1ccncc1)C(=O)O; Hexanoyl = CCCCCC(=O)*; Bz = O=C(c1ccccc1)*; azaGly = NNC(=O)O

Tests used:
[1] = Retention time of the compound by reverse-phase HPLC method; type: physicochemical
Summary of the method: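 RP-HPLC on C18 monolith column. Linear gradient of 0.1% TFA water / 0.1% TFA acetonitrile, A/B 95/5 to 35/65 over 10 min, 3.0 mL/min.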

KiSS-1 receptor [2] = target: KiSS-1 receptor (Homo sapiens, UniProt Q969F8); experiment: Agonist activity at human KISS1R expressed in CHO cells assessed as increase in calcium mobilization measured at 2 secs interval for 2 mins by fluo-4 NW dye based FLIPR assay; type: functional, cell-based
Sequence of KiSS-1 receptor (Homo sapiens, UniProt Q969F8) (Q969F8 whole entry): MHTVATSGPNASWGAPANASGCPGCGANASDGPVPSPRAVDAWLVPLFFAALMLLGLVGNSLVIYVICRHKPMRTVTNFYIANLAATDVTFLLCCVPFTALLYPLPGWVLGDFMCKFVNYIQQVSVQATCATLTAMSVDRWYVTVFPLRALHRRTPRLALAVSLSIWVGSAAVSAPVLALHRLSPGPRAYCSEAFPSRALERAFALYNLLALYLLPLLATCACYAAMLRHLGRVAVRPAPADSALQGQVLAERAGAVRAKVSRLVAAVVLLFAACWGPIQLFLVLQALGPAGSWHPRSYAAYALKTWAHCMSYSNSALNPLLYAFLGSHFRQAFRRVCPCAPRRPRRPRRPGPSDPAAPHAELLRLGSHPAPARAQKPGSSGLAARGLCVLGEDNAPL
Summary of the method: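 Ligand-induced Ca2+ rise in CHO cells expressing human KISS1R, read on a fluorometric imaging plate reader (FLIPR); agonist potency reported as EC50 (nM).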

[3] = Stability in Sprague-Dawley rat serum assessed as parent compound remaining at 10 ug/ml measured after 60 mins by LC-MS/MS analysis; type: ADME, cell-free; conditions: read-out: Stability
Summary of the method: (§1)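 10 µL of 10 μg/mL aqueous peptide stock added to 990 μL pre-warmed SD rat serum (final 0.1 μg/mL), 37 °C. Aliquots taken at 0, 5, 15, 30, 60, 120 min. Quenched with formic acid/methanol and acetonitrile, centrifuged, internal standard added, quantified by LC/MS/MS. Result is percent remaining; n = 2.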

[4] = Stability in Sprague-Dawley rat serum assessed as parent compound remaining at 10 ug/ml measured after 30 mins by LC-MS/MS analysis; type: ADME, cell-free; conditions: read-out: Stability; summary of the method: as §1
[5] = Stability in Sprague-Dawley rat serum assessed as parent compound remaining at 10 ug/ml measured after 5 mins by LC-MS/MS analysis; type: ADME, cell-free; conditions: read-out: Stability; summary of the method: as §1
[6] = Stability in Sprague-Dawley rat serum assessed as parent compound remaining at 10 ug/ml measured after 120 mins by LC-MS/MS analysis; type: ADME, cell-free; conditions: read-out: Stability; summary of the method: as §1
KiSS-1 receptor [7] = target: KiSS-1 receptor (Rattus norvegicus, UniProt Q924U1); experiment: Agonist activity at rat KISS1R
Sequence of KiSS-1 receptor (Rattus norvegicus, UniProt Q924U1) (Q924U1 whole entry): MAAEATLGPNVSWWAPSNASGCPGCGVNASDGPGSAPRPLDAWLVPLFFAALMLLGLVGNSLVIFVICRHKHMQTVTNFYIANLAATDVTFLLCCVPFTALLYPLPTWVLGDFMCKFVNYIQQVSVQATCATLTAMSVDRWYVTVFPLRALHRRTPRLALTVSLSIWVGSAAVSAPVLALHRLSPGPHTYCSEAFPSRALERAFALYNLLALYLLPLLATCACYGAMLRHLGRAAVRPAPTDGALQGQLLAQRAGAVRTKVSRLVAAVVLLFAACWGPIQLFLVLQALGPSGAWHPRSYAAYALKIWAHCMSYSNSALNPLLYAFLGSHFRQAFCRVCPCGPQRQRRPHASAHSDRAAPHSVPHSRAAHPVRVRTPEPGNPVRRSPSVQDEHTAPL

[8] = Stability in Sprague-Dawley rat serum assessed as parent compound remaining at 10 ug/ml measured after 15 mins by LC-MS/MS analysis; type: ADME, cell-free; conditions: read-out: Stability; summary of the method: as §1
[9] = Stability in Sprague-Dawley rat serum assessed as parent compound remaining at 10 ug/ml measured immediately by LC-MS/MS analysis; type: ADME, cell-free; conditions: read-out: Stability; summary of the method: as §1
[10] = Solubility of the compound in saline; type: physicochemical
[11] = Solubility of the compound in water; type: physicochemical

Compound | Retention_time [1] | EC50 (KiSS-1 receptor [2]) | also measured
CNC(=N)NCCC[C@H](NC(=O)[C@H](CC(C)C)NC(=O)NNC(=O)[C@H](Cc1ccccc1)NC(=O)[C@H](CO)NC(=O)[C@H](CC(N)=O)NC(=O)[C@H](Cc1c[nH]c2ccccc12)NC(=O)[C@H](N)Cc1ccc(O)cc1)C(=O)N[C@@H](Cc1ccccc1)C(N)=O (H-[dY]WNSF[azaGly]L[Arg(Me)]F-NH2) | 5.54 min | 0.057 nM | 
CNC(=N)NCCC[C@H](NC(=O)[C@H](CC(C)C)NC(=O)NNC(=O)[C@H](Cc1ccccc1)NC(=O)[C@H](CO)NC(=O)[C@H](CC(N)=O)NC(=O)CCc1ccccc1)C(=O)N[C@@H](Cc1ccccc1)C(N)=O (Hydrocinnamoyl-NSF[azaGly]L[Arg(Me)]F-NH2) | 5.9 min | 0.17 nM | 
CNC(=N)NCCC[C@H](NC(=O)[C@H](CC(C)C)NC(=O)NNC(=O)[C@H](Cc1ccccc1)NC(=O)c1c[nH]cn1)C(=O)N[C@@H](Cc1c[nH]c2ccccc12)C(N)=O | 4.47 min | 0.24 nM | 
CNC(=N)NCCC[C@H](NC(=O)[C@H](CC(C)C)NC(=O)NNC(=O)[C@H](Cc1ccccc1)NC(=O)C1CCCCC1)C(=O)N[C@@H](Cc1c[nH]c2ccccc12)C(N)=O | 6.7 min | 0.12 nM | 
CNC(=N)NCCC[C@H](NC(=O)[C@H](CC(C)C)NC(=O)NNC(=O)[C@H](Cc1ccccc1)NC(=O)C(C)C)C(=O)N[C@@H](Cc1c[nH]c2ccccc12)C(N)=O | 5.88 min | 0.058 nM | 
CNC(=N)NCCC[C@H](NC(=O)[C@H](CC(C)C)NC(=O)NNC(=O)[C@H](Cc1ccccc1)NC(C)=O)C(=O)N[C@@H](Cc1ccccc1)C(N)=O (Ac-F[azaGly]L[Arg(Me)]F-NH2) | 5.02 min | 0.33 nM | 
CNC(=N)NCCC[C@H](NC(=O)[C@H](CC(C)C)NC(=O)NNC(=O)[C@H](Cc1ccccc1)NC(=O)[C@H](CO)NC(=O)[C@H](CC(N)=O)NC(=O)[C@@H](N)Cc1c[nH]c2ccccc12)C(=O)N[C@@H](Cc1ccccc1)C(N)=O (H-WNSF[azaGly]L[Arg(Me)]F-NH2) | 5.03 min | 7.7 nM | 
CNC(=N)NCCC[C@H](NC(=O)[C@H](CC(C)C)NC(=O)NNC(=O)[C@H](Cc1ccccc1)NC(=O)c1ccoc1)C(=O)N[C@@H](Cc1c[nH]c2ccccc12)C(N)=O | 5.88 min | 0.11 nM | 
CCC(=O)N[C@@H](Cc1ccccc1)C(=O)NNC(=O)N[C@@H](CC(C)C)C(=O)N[C@@H](CCCNC(=N)NC)C(=O)N[C@@H](Cc1c[nH]c2ccccc12)C(N)=O | 5.52 min | 0.13 nM | 
CNC(=N)NCCC[C@H](NC(=O)[C@H](CC(C)C)NC(=O)NNC(=O)[C@H](Cc1ccccc1)NC(=O)c1ccc[nH]1)C(=O)N[C@@H](Cc1c[nH]c2ccccc12)C(N)=O | 5.91 min | 0.23 nM | 
CNC(=N)NCCC[C@H](NC(=O)[C@H](CC(C)C)NC(=O)NNC(=O)[C@H](Cc1ccccc1)NC(=O)CCc1c[nH]c2ccccc12)C(=O)N[C@@H](Cc1c[nH]c2ccccc12)C(N)=O | 6.67 min | 0.022 nM | 
CNC(=N)NCCC[C@H](NC(=O)[C@H](CC(C)C)NC(=O)NNC(=O)[C@@H](N)Cc1ccccc1)C(=O)N[C@@H](Cc1ccccc1)C(N)=O (H-F[azaGly]L[Arg(Me)]F-NH2) | 4.29 min | 130 nM | 
CNC(=N)NCCC[C@H](NC(=O)[C@H](CC(C)C)NC(=O)NNC(=O)[C@H](Cc1ccccc1)NC(=O)c1ccccn1)C(=O)N[C@@H](Cc1c[nH]c2ccccc12)C(N)=O | 6.02 min | 0.037 nM | 
CNC(=N)NCCC[C@H](NC(=O)[C@H](CC(C)C)NC(=O)NNC(=O)[C@H](Cc1ccccc1)NC(=O)c1ccccc1)C(=O)N[C@@H](Cc1ccccc1)C(N)=O (Bz-F[azaGly]L[Arg(Me)]F-NH2) | 6.21 min | 0.6 nM | 
CNC(=N)NCCC[C@H](NC(=O)[C@H](CC(C)C)NC(=O)NNC(=O)[C@H](Cc1ccccc1)NC(=O)[C@H](CO)NC(=O)[C@H](CC(N)=O)NC(=O)CCc1c[nH]c2ccccc12)C(=O)N[C@@H](Cc1ccccc1)C(N)=O ({Propanoyl(3-indol-3-yl)}-NSF[azaGly]L[Arg(Me)]F-NH2) | 5.95 min | 0.13 nM | 
CNC(=N)NCCC[C@H](NC(=O)[C@H](CC(C)C)NC(=O)NNC(=O)[C@H](Cc1ccccc1)NC(=O)c1cccnc1)C(=O)N[C@@H](Cc1c[nH]c2ccccc12)C(N)=O | 4.69 min | 0.16 nM | 
CNC(=N)NCCC[C@H](NC(=O)[C@H](CC(C)C)NC(=O)NNC(=O)[C@H](Cc1ccccc1)NC(=O)[C@H](CO)NC(=O)CCc1c[nH]c2ccccc12)C(=O)N[C@@H](Cc1ccccc1)C(N)=O ({Propanoyl(3-indol-3-yl)}-SF[azaGly]L[Arg(Me)]F-NH2) | 6.17 min | 8.2 nM | 
CCCCCC(=O)N[C@@H](Cc1ccccc1)C(=O)NNC(=O)N[C@@H](CC(C)C)C(=O)N[C@@H](CCCNC(=N)NC)C(=O)N[C@@H](Cc1ccccc1)C(N)=O (Hexanoyl-F[azaGly]L[Arg(Me)]F-NH2) | 6.66 min | 1.4 nM | 
CNC(=N)NCCC[C@H](NC(=O)[C@H](CC(C)C)NC(=O)NNC(=O)[C@H](Cc1ccccc1)NC(=O)[C@H](CO)NC(=O)[C@H](CC(N)=O)NC(=O)CCc1ccncc1)C(=O)N[C@@H](Cc1ccccc1)C(N)=O ({Propanoyl(3-(4-pyridyl))}-NSF[azaGly]L[Arg(Me)]F-NH2) | 4.51 min | 1.5 nM | 
CNC(=N)NCCC[C@H](NC(=O)[C@H](CC(C)C)NC(=O)NNC(=O)[C@H](Cc1ccccc1)NC(=O)C1CC1)C(=O)N[C@@H](Cc1c[nH]c2ccccc12)C(N)=O | 5.7 min | 0.028 nM | 
CNC(=N)NCCC[C@H](NC(=O)[C@H](CC(C)C)NC(=O)NNC(=O)[C@H](Cc1ccccc1)NC(=O)[C@H](CO)NC(=O)[C@H](CC(N)=O)NC(=O)[C@H](Cc1c[nH]c2ccccc12)NC(C)=O)C(=O)N[C@@H](Cc1ccccc1)C(N)=O (Ac-WNSF[azaGly]L[Arg(Me)]F-NH2) | 5.76 min | 2.1 nM | 
CNC(=N)NCCC[C@H](NC(=O)[C@H](CC(C)C)NC(=O)NNC(=O)[C@H](Cc1ccccc1)NC(=O)CCc1c[nH]c2ccccc12)C(=O)N[C@@H](Cc1ccccc1)C(N)=O ({Propanoyl(3-indol-3-yl)}-F[azaGly]L[Arg(Me)]F-NH2) | 6.58 min | 0.62 nM | 
CNC(=N)NCCC[C@H](NC(=O)[C@H](CC(C)C)NC(=O)NNC(=O)[C@H](Cc1ccccc1)NC(=O)[C@H](CO)NC(=O)[C@H](CC(N)=O)NC(=O)[C@@H](Cc1ccncc1)NC(=O)[C@H](N)Cc1ccc(O)cc1)C(=O)N[C@@H](Cc1ccccc1)C(N)=O [KISS1-305] (H-[dY][d4Pal]NSF[azaGly]L[Arg(Me)]F-NH2) |  | 0.27 nM | remaining at 1 h, 10 ug/ml [3]: 89%; remaining at 0.5 h, 10 ug/ml [4]: 95%; remaining at 5 min, 10 ug/ml [5]: 98%; remaining at 2 h, 10 ug/ml [6]: 70%; EC50 (KiSS-1 receptor [7]): 0.17 nM; remaining at 0.25 h, 10 ug/ml [8]: 97%; remaining at 0 min, 10 ug/ml [9]: 100%
CNC(=N)NCCC[C@H](NC(=O)[C@H](CC(C)C)NC(=O)NNC(=O)[C@H](Cc1ccccc1)NC(=O)Cc1ccccc1)C(=O)N[C@@H](Cc1c[nH]c2ccccc12)C(N)=O | 6.49 min | 0.27 nM | 
CNC(=N)NCCC[C@H](NC(=O)[C@H](CC(C)C)NC(=O)NNC(=O)[C@H](Cc1ccccc1)NC(=O)c1ccccc1)C(=O)N[C@@H](Cc1c[nH]c2ccccc12)C(N)=O | 6.29 min | 0.024 nM | remaining at 1 h, 10 ug/ml [3]: 95%; remaining at 0.5 h, 10 ug/ml [4]: 99%; solubility [10]: < 0.1 mg/mL; remaining at 5 min, 10 ug/ml [5]: 98%; solubility [11]: < 10 mg/mL; remaining at 2 h, 10 ug/ml [6]: 91%; remaining at 0.25 h, 10 ug/ml [8]: 97%; remaining at 0 min, 10 ug/ml [9]: 100%
